Measured values reported in ChEMBL document CHEMBL1137359, “Potent and orally bioavailable 8-bicyclo[2.2.2]octylxanthines as adenosine A1 receptor antagonists” (J Med Chem, 2006).
Values after ≈ are worked out from the molar mass of the structure shown.

Experiments:
[1] = target: T1, Adenosine receptor A3 (Homo sapiens) (UniProt P0DMS8); assay: Displacement of [125I]ABA from human adenosine A3 receptor expressed in HEK cells relative to control; assay type: cell-based; design: concentration or dose not given beside the values; conditions: HEK293
T1 sequence (whole entry): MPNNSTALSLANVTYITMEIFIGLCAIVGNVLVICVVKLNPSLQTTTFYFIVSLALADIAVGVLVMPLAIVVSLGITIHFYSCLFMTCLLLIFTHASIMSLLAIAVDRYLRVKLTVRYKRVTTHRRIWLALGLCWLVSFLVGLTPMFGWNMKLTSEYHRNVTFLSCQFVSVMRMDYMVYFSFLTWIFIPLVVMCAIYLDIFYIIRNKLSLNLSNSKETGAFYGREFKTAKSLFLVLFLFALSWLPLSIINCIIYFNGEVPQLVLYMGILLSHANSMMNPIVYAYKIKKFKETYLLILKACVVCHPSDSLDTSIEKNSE
Outline: (§1)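 Single-point screen at 1 µM antagonist, run in duplicate, on transfected-cell membranes: CHO-K1 (hA1), HEK (hA2A, hA2B, hA3). 2 h at room temperature in 50 mM HEPES pH 7.4, 1 mM EDTA, 5 mM MgCl2, 1 U/mL adenosine deaminase; 5% DMSO except hA3. Nonspecific binding with 50 µM XAC, or 10 µM BW-1433 for hA3. Result is % radioligand bound relative to control.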

Adenosine receptor A1 [2] = target: T2, Adenosine receptor A1 (Homo sapiens, UniProt P30542); assay: Displacement of [125I]ABA from human adenosine A1 receptor expressed in CHOK1 cells; assay type: cell-based, CHO-K1
T2 sequence (P30542 whole entry): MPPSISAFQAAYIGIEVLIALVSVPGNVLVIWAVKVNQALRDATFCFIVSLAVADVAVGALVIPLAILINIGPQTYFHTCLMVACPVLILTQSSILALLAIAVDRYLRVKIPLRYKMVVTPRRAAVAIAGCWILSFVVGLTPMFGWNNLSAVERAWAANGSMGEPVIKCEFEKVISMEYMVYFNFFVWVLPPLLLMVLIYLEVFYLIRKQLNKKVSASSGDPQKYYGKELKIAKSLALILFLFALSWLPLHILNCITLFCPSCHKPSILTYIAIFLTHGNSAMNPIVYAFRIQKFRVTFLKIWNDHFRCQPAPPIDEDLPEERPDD
Outline: (§2)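 Membranes from stably transfected CHO-K1 (hA1) or HEK (hA2A, hA2B, hA3) cells, 2 h at room temperature in 50 mM HEPES pH 7.4, 1 mM EDTA, 5 mM MgCl2, 1 U/mL adenosine deaminase. 5% DMSO final except hA3. Full curves 10^-11–10^-5 M, seven concentrations, four determinations each. Filtration, γ-counting, Ki derived.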

[3] = target: T3, Adenosine receptor A2b (Homo sapiens) (UniProt P29275); assay: Displacement of [125I]3-(4-aminobenzyl)-8-phenyloxyacetate-1-propyl-xanthine from human adenosine A2B receptor expressed in HEK cells relative to control; assay type: cell-based; design: concentration or dose not given beside the values; conditions: HEK293; outline: as §1
T3 sequence (whole entry): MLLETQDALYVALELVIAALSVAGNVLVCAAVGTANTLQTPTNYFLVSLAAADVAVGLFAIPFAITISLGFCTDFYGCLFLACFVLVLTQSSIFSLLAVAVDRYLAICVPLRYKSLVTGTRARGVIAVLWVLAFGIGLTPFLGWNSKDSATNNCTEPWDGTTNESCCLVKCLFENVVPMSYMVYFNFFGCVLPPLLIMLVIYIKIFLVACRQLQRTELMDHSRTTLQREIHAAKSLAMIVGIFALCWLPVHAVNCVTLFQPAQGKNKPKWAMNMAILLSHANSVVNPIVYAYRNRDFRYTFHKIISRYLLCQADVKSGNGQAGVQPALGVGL

[4] = target: Adenosine receptors; A1 & A2a (Homo sapiens) (UniProt P30542+P29274); assay: Selectivity for human adenosine A1 receptor over human adenosine A2A receptor; assay type: protein assay
Adenosine receptor A2a [5] = target: T4, Adenosine receptor A2a (Homo sapiens, UniProt P29274); assay: Displacement of [125I]ZM-241385 from human adenosine A2A receptor expressed in HEK cells; assay type: cell-based, HEK293; outline: as §2
T4 sequence (P29274 whole entry): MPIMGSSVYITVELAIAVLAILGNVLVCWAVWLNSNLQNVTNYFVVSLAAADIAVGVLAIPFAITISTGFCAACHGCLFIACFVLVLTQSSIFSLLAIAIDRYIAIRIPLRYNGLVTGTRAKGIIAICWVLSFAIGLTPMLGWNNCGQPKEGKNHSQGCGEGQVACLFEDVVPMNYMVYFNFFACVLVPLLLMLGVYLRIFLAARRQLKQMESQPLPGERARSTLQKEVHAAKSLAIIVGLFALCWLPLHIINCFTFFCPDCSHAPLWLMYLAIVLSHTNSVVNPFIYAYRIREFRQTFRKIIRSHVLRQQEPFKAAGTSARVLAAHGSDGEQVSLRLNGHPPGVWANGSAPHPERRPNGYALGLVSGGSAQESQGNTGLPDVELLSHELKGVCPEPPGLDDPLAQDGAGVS

Adenosine receptor A2b = target: T5, Adenosine receptor A2b (Homo sapiens, UniProt P29275); assay: Displacement of [125I]3-(4-aminobenzyl)-8-phenyloxyacetate-1-propyl-xanthine from human adenosine A2B receptor expressed in HEK cells; assay type: cell-based, HEK293; outline: as §2
T5 sequence (P29275 whole entry): T3 sequence (whole entry)

Adenosine receptor A3 = target: T6, Adenosine receptor A3 (Homo sapiens, UniProt P0DMS8); assay: Displacement of [125I]ABA from human adenosine A3 receptor expressed in HEK cells; assay type: cell-based, HEK293
T6 sequence (P0DMS8 whole entry): T1 sequence (whole entry)
Outline: as §2, with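 “hA3. Radioligands: 0.3 nM (hA1) or 0.6 nM (hA3) 125I-ABA, 0.7 nM 125I-ZM241385, 0.5 nM A2B ligand.” for “hA3.”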

[6] = target: T7, Adenosine receptor A1 (Homo sapiens) (UniProt P30542); assay: Displacement of [125I]ABA from human adenosine A1 receptor expressed in CHOK1 cells relative to control; assay type: cell-based; design: concentration or dose not given beside the values; conditions: CHO-K1; outline: as §1
T7 sequence (whole entry): T2 sequence (P30542 whole entry)

Adenosine receptor A2a [7] = target: T4, Adenosine receptor A2a; assay: Displacement of [125I]ZM-241385 from human adenosine A2A receptor expressed in HEK cells relative to control; assay type: cell-based; design: concentration or dose not given beside the values; conditions: HEK293; outline: as §1
[8] = Solubility in 0.9% saline; assay type: physicochemical
Outline: (§3)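 Solubility of each compound measured in sterile water for injection, 0.9% saline, 5% dextrose in water, ethanol and octanol; values in mg/mL from duplicate determinations per solvent, individual values varying <5%.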

Adenosine receptor A1 [9] = target: T8, Adenosine receptor A1 (Rattus norvegicus, UniProt P25099); assay: Displacement of [3H]CPX from rat brain cortex adenosine A1 receptor
T8 sequence (P25099 whole entry): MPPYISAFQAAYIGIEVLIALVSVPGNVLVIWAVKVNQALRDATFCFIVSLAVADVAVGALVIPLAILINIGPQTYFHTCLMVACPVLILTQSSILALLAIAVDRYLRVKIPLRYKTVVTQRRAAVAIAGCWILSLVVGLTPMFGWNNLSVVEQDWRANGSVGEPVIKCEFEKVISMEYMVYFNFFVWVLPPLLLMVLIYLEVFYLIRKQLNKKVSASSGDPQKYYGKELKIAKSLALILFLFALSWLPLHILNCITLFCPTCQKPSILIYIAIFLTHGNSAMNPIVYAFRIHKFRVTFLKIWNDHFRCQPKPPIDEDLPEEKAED
Outline: (§4)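 Crude membranes (10-20 µg protein) from rat brain cortex (A1, 2 nM 3H-CPX) or striatum (A2A, 0.5-1.2 nM 3H-ZM241385) incubated 90 min at room temperature in 50 mM Tris-HCl pH 7.4 with 2 U/mL adenosine deaminase. Stopped with ice-cold buffer, then vacuum filtration and scintillation counting. Ki from concentration-response displacement.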

[10] = Solubility in 5% dextrose in water; assay type: physicochemical; outline: as §3
[11] = Solubility in ethanol; assay type: physicochemical; outline: as §3
[12] = Aqueous solubility of the compound; assay type: physicochemical; conditions: water; outline: as §3
[13] = Solubility in octanol; assay type: physicochemical; outline: as §3
Adenosine receptor A2a [14] = target: Adenosine receptor A2a (Rattus norvegicus, UniProt P30543); assay: Displacement of [3H]ZM-241385 from rat brain striatum adenosine A2A receptor; outline: as §4
Adenosine receptor A2a (Rattus norvegicus, UniProt P30543), sequence (P30543 whole entry): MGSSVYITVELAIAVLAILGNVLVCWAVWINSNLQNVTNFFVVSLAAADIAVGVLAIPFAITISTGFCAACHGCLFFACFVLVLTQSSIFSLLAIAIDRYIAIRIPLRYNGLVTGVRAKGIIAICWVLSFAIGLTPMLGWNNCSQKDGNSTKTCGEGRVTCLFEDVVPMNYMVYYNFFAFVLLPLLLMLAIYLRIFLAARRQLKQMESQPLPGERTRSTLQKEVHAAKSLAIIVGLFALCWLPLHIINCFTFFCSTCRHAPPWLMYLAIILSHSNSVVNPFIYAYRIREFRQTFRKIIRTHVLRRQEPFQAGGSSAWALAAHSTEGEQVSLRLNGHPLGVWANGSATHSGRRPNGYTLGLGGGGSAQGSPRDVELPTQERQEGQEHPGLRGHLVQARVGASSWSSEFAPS

| Compound | Activity [1] | Ki (Adenosine receptor A1 [2]) | Activity [3] | Ratio Ki [4] | Ki (Adenosine receptor A2a [5]) | Activity [6] | Activity (Adenosine receptor A2a [7]) | also measured |
| --- | --- | --- | --- | --- | --- | --- | --- | --- |
| CCCn1c(=O)c2nc([C@]34CC[C@](C=O)(CC3)CC4)[nH]c2n(CCC)c1=O | 76% | 0.015 µM | 14% | 53 | 0.799 µM |  |  |  |
| CCCn1c(=O)c2nc([C@]34CC[C@](C(=O)NCC(=O)OC)(CC3)CC4)[nH]c2n(CCC)c1=O |  | 0.008 µM |  | 85 | 0.681 µM |  |  | Ki (Adenosine receptor A2b): 0.207 µM; Ki (Adenosine receptor A3): 6.7 µM |
| CCCn1c(=O)c2[nH]c([C@H]3CC4C[C@@H]3[C@H]3O[C@@H]43)nc2n(CCC)c1=O |  | 0.012 µM |  |  |  |  |  | solubility [8]: 430 µg/mL (≈ 1250 µM); Ki (Adenosine receptor A1 [9]): 0.0007 µM; solubility [10]: 250 µg/mL (≈ 726 µM); solubility [11]: 85300 µg/mL (≈ 248000 µM); solubility [12]: 460 µg/mL (≈ 1340 µM); solubility [13]: 4600 µg/mL (≈ 13400 µM); Ki (Adenosine receptor A3): 4.81 µM; Ki (Adenosine receptor A2a [14]): 1.25 µM |
| CCCn1c(=O)c2nc([C@]34CC[C@](CC(=O)O)(CC3)CC4)[nH]c2n(CCC)c1=O |  |  |  |  |  |  |  | Ki (Adenosine receptor A1 [9]): 0.0225 µM; Ki (Adenosine receptor A2a [14]): 8.96 µM |
| CCCCC[C@]12CC[C@](c3nc4c(=O)n(CCC)c(=O)n(CCC)c4[nH]3)(CC1)CC2 | 100% |  | 100% |  |  | 25% | 79% |  |
| CCCn1c(=O)c2nc([C@]34CC[C@](CO)(CC3)CC4)[nH]c2n(CCC)c1=O | 73% | 0.016 µM | 27% | 26 | 0.414 µM |  |  |  |
| CCCn1c(=O)c2[nH]c([C@]34CC[C@](C(=O)OC)(CC3)CC4)nc2n(CCC)c1=O |  | 0.009 µM |  |  | 0.912 µM |  |  |  |
| CCCn1c(=O)c2nc([C@H]3CC[C@H](C(=O)NCCN(C)C)CC3)[nH]c2n(CCC)c1=O | 91% | 0.012 µM | 16% | 14 | 0.168 µM |  |  |  |

Second part, led by results:

| Activity [1] | Ki (Adenosine receptor A1 [2]) | Activity [3] | Ratio Ki [4] | Ki (Adenosine receptor A2a [5]) | Activity [6] | Activity (Adenosine receptor A2a [7]) | Compound | also measured |
| --- | --- | --- | --- | --- | --- | --- | --- | --- |
| 100% |  | 30% |  |  | 23% | 69% | CCCn1c(=O)c2nc(C3CCC(NC(=O)OCc4ccccc4)CC3)[nH]c2n(CCC)c1=O (mixture of isomers) |  |
| 86% |  | 24% | 27 |  |  |  | CCCn1c(=O)c2nc([C@H]3CC[C@H](NC(=O)OCc4ccccc4)CC3)[nH]c2n(CCC)c1=O |  |
|  | 0.109 µM |  |  | 2.96 µM |  |  | CCCn1c(=O)c2[nH]c([C@H]3CC[C@H](NC(=O)OCc4ccccc4)CC3)nc2n(CCC)c1=O |  |
| 100% |  | 46% |  |  | 60% | 63% | CCCn1c(=O)c2nc([C@H]3CC[C@@H](NC(C)=O)CC3)[nH]c2n(CCC)c1=O |  |
| 100% |  | 38% |  |  | 45% | 92% | CCCn1c(=O)c2nc([C@H]3CC[C@H](NC(C)=O)CC3)[nH]c2n(CCC)c1=O |  |
| 88% |  | 69% |  |  | 31% | 75% | CCCn1c(=O)c2nc([C@H]3CC[C@H](C(=O)O)CC3)[nH]c2n(CCC)c1=O |  |
